In ChEMBL document CHEMBL3259647, “Design, synthesis, and biological evaluation of potent dual agonists of nuclear and membrane bile acid receptors” (J Med Chem, 2014):
The source made the active and inactive calls. No cut-off for these calls is given here.

Columns and labels:
HEK-293T = experiment: Induction of cAMP production in GP-BAR1-deficient HEK293T cells at 10 uM by cAMP responsive element containing luciferase reporter gene assay; assay type: functional, cell-based; conditions: Homo sapiens
Procedure, shortened: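 Control transfection of HEK-293T with only the pGL4.29 CRE-luciferase and pGL4.70 Renilla vectors, without GP-BAR1. 24 h after transfection, cells exposed 18 h to 10 μM compound. Luciferase normalized to Renilla.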

[1] = biological target: T1, Bile acid receptor (Homo sapiens) (UniProt Q96RI1); experiment: Transactivation of human FXR transfected in human HepG2 cells at 1 to 10 uM by beta-galactosidase reporter gene assay; assay type: cell-based
T1 sequence (whole entry): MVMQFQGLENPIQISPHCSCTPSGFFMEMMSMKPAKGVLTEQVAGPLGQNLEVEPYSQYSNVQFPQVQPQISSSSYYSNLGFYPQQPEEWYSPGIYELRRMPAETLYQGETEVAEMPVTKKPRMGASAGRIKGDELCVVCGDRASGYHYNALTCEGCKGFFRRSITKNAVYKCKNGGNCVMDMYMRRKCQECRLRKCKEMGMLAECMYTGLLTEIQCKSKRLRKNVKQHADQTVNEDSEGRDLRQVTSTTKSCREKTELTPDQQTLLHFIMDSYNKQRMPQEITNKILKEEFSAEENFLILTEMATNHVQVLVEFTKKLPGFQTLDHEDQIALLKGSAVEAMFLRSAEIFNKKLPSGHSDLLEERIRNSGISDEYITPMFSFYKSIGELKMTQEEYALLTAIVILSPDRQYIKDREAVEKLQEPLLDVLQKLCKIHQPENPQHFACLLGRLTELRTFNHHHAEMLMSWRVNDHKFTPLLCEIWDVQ
Procedure, shortened: (§1)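 HepG2 cells were grown at 37 °C in MEM with Earle's salts and 10% FBS, then plated at 5 × 10⁴ cells/well. They were transfected with pSG5-FXR, pSG5-RXR, pCMV-β-gal and the IR1 reporter p(hsp27)-TK-LUC, and stimulated 18 h starting 24 h post-transfection. Lines 2 and 3 give the test levels. CDCA 10 μM was the positive control. Luciferase was normalized to β-galactosidase.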

[2] = biological target: T1, Bile acid receptor (Homo sapiens); experiment: Antagonist activity at human FXR transfected in human HepG2 cells assessed as supression of CDCA-induced transcriptional activity at 50 uM by beta-galactosidase reporter gene assay; assay type: cell-based
Procedure, shortened: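 HepG2 cells (MEM with Earle's salts, 10% FBS, 37 °C; 5 × 10⁴ cells/well) transfected with pSG5-FXR, pSG5-RXR, pCMV-βgal and p(hsp27)-TK-LUC IR1 reporter. 24 h post-transfection, treated 18 h with 10 μM CDCA plus 50 μM compound. Luciferase in lysates normalized to β-galactosidase activity. Statistics versus CDCA alone.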

[3] = biological target: T1, Bile acid receptor (Homo sapiens); experiment: Transactivation of human FXR transfected in human HepG2 cells at 10 uM by beta-galactosidase reporter gene assay; assay type: cell-based; procedure, shortened: as §1
[4] = biological target: T2, G-protein coupled bile acid receptor 1 (Homo sapiens) (UniProt Q8TDU6); experiment: Transactivation of human GP-BAR1 transfected in HEK293T cells assessed as induction of intracellular cAMP production at 10 uM after 18 hrs by cAMP responsive element containing luciferase reporter gene assay; assay type: functional, cell-based; conditions: HEK-293T
T2 sequence (whole entry): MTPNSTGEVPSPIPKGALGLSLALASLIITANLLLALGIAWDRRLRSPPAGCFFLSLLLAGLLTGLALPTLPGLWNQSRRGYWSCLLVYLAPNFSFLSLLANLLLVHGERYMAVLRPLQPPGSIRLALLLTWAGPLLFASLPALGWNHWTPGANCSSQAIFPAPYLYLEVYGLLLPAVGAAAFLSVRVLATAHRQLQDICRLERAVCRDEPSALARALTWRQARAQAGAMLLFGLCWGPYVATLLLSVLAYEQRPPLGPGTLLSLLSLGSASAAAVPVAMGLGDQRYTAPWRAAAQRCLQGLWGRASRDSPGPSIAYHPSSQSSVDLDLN
Procedure, shortened: (§2)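 HEK-293T co-transfected with human GP-BAR1 and a CRE-driven luciferase reporter. Stimulated 24 h post-transfection for 18 h at 10 μM. TLCA 10 μM as receptor-dependent reference; forskolin 10 μM as receptor-independent cAMP control. Luciferase normalized to Renilla; mean ± standard error.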

[5] = biological target: T3, G-protein coupled bile acid receptor 1 (Homo sapiens, UniProt Q8TDU6); experiment: Transactivation of human GP-BAR1 transfected in HEK293T cells assessed as induction of intracellular cAMP production after 18 hrs by cAMP responsive element containing luciferase reporter gene assay; assay type: functional, cell-based, HEK-293T
T3 sequence (Q8TDU6 whole entry): T2 sequence (whole entry)
Procedure, shortened: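 Concentration–response in GP-BAR1/CRE-luciferase transfected HEK-293T: 0.1, 1 and 10 μM for 18 h, with TLCA 10 μM positive control. Renilla-normalized luciferase used to calculate EC50.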

[6] = biological target: T4, Bile acid receptor (Mus musculus) (UniProt Q60641); experiment: Agonist activity at FXR in mouse primary hepatocytes assessed as upregulation of BESP mRNA expression; assay type: cell-based; conditions: Hepatocyte
T4 sequence (whole entry): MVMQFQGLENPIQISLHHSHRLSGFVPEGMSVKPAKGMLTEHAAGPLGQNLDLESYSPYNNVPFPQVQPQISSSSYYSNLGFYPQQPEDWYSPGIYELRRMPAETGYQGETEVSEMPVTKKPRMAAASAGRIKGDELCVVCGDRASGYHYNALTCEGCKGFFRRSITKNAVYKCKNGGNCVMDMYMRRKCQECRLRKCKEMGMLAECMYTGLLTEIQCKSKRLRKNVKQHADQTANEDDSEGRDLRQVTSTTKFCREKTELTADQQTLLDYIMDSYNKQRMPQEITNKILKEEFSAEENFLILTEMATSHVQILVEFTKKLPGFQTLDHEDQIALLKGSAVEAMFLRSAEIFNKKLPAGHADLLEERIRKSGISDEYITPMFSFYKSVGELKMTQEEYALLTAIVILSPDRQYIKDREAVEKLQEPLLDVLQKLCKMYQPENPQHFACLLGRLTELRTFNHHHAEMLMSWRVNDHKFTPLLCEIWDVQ
Procedure, shortened: (§3)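 Hepatocytes from wild-type or FXR−/− mice were analysed by real-time PCR for BSEP mRNA, as a measure of FXR-dependent target gene induction. Data are the mean SE of four experiments.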

[7] = biological target: T2, G-protein coupled bile acid receptor 1 (Homo sapiens); experiment: Transactivation of human GP-BAR1 transfected in HEK293T cells assessed as induction of intracellular cAMP production at 10 uM after 18 hrs by luciferase reporter gene assay relative to TLCA; assay type: functional, cell-based; conditions: HEK-293T; procedure, shortened: as §2
[8] = biological target: T1, Bile acid receptor (Homo sapiens); experiment: Transactivation of human FXR transfected in human HepG2 cells at 10 uM by beta-galactosidase reporter gene assay relative to CDCA; assay type: cell-based; conditions: in the assay text read “luciferase reporter gene assay” for “beta-galactosidase reporter gene assay”
Procedure, shortened: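 HepG2 cells transfected with human FXR, RXR, β-gal and hsp27 IR1-luciferase reporter. 24 h post-transfection, stimulated 18 h at 10 μM, with CDCA 10 μM as positive control. Luciferase RLU divided by β-galactosidase activity; mean ± standard error.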

Bile acid receptor = biological target: T5, Bile acid receptor (Homo sapiens, UniProt Q96RI1); experiment: Transactivation of human FXR transfected in human HepG2 cells by beta-galactosidase reporter gene assay; assay type: cell-based
T5 sequence (Q96RI1 whole entry): T1 sequence (whole entry)
Procedure, shortened: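 FXR/RXR/β-gal/IR1-luciferase transfected HepG2 cells treated with 0.01, 0.1, 1 and 10 μM; CDCA 10 μM positive control. β-gal-normalized luciferase used to calculate EC50.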

[9] = biological target: T6, G-protein coupled bile acid receptor 1 (Mus musculus) (UniProt Q80SS6); experiment: Agonist activity at GP-BAR1 in mouse GLUTag cells assessed as increase in intracellular cAMP level; assay type: functional, cell-based
T6 sequence (whole entry): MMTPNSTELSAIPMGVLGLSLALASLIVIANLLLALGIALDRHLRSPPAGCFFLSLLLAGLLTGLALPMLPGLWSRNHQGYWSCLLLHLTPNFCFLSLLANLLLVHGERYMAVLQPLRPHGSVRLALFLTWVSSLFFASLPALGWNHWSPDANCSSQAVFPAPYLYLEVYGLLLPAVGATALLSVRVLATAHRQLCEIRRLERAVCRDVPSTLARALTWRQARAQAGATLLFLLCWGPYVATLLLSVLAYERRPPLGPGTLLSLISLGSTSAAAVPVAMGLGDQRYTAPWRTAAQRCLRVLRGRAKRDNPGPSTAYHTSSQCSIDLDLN
Procedure, shortened: (§4)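 GLUTag enteroendocrine cells measuring intracellular cAMP generation and GLP-1 released into supernatant. Values are the mean ± SE of four to five experiments; significance is versus untreated cells.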

[10] = biological target: T6, G-protein coupled bile acid receptor 1 (Mus musculus); experiment: Agonist activity at GP-BAR1 in mouse GLUTag cells assessed as increase in GLP-1 release; assay type: cell-based; procedure, shortened: as §4
Hepatocyte = experiment: Upregulation of BESP mRNA expression in mouse primary hepatocytes isolated from FXR deficient mouse; assay type: functional, cell-based; procedure, shortened: as §3

| SMILES | Activity (HEK-293T) | Activity [2] | further results |
| --- | --- | --- | --- |
| CC[C@H]1[C@@H](O)[C@@H]2[C@H](CC[C@]3(C)[C@@H]([C@H](C)CCOS(=O)(=O)O)CC[C@@H]23)[C@@]2(C)CC[C@@H](O)C[C@@H]12 | inactive |  | Activity [1]: Active |
| C[C@H](CCCOS(=O)(=O)O)[C@H]1CC[C@H]2[C@@H]3[C@@H](O)C[C@@H]4C[C@H](O)CC[C@]4(C)[C@H]3CC[C@]12C | inactive | inactive |  |
| C[C@H](CCC(=O)O)[C@H]1CC[C@H]2[C@@H]3[C@H](O)C[C@@H]4C[C@H](O)CC[C@]4(C)[C@H]3CC[C@]12C | inactive |  |  |
| CC[C@H]1[C@@H](OS(=O)(=O)O)[C@@H]2[C@H](CC[C@]3(C)[C@@H]([C@H](C)CCCOS(=O)(=O)O)CC[C@@H]23)[C@@]2(C)CC[C@@H](OS(=O)(=O)O)C[C@@H]12 | inactive | inactive |  |
| C[C@H](CCCO)[C@H]1CC[C@H]2[C@@H]3[C@@H](O)C[C@@H]4C[C@H](OS(=O)(=O)O)CC[C@]4(C)[C@H]3CC[C@]12C | inactive | inactive |  |
| C[C@H](CCCCCOS(=O)(=O)O)[C@H]1CC[C@H]2[C@@H]3[C@@H](O)C[C@@H]4C[C@H](O)CC[C@]4(C)[C@H]3CC[C@]12C | inactive | inactive |  |
| C[C@H](CCCCCOS(=O)(=O)O)[C@H]1CC[C@H]2[C@@H]3[C@H](O)C[C@@H]4C[C@H](O)CC[C@]4(C)[C@H]3CC[C@]12C | inactive |  | Activity [3]: Active; Activity [4]: Active |
| CC[C@H]1[C@@H](O)[C@@H]2[C@H](CC[C@]3(C)[C@@H]([C@H](C)CCCOS(=O)(=O)O)CC[C@@H]23)[C@@]2(C)CC[C@@H](O)C[C@@H]12 | inactive |  | EC50 [5]: 200 nM; Activity [6]: Active; Efficacy [7]: 112%; Efficacy [8]: 852%; EC50 (Bile acid receptor): 1000 nM; Activity [9]: Active; Activity [10]: Active; Activity (Hepatocyte): inactive |
| CC[C@H]1[C@@H](OS(=O)(=O)O)[C@@H]2[C@H](CC[C@]3(C)[C@@H]([C@H](C)CCOS(=O)(=O)O)CC[C@@H]23)[C@@]2(C)CC[C@@H](OS(=O)(=O)O)C[C@@H]12 | inactive | inactive |  |
| C[C@H](CCCOS(=O)(=O)O)[C@H]1CC[C@H]2[C@@H]3[C@H](OS(=O)(=O)O)C[C@@H]4C[C@H](OS(=O)(=O)O)CC[C@]4(C)[C@H]3CC[C@]12C | inactive | inactive |  |
| C[C@H](CCC(=O)NCCOS(=O)(=O)O)[C@H]1CC[C@H]2[C@@H]3CC[C@@H]4C[C@H](O)CC[C@]4(C)[C@H]3CC[C@]12C |  |  | Activity [9]: Active; Activity [10]: Active; Activity [4]: Active |
| C[C@H](CCCCCOS(=O)(=O)O)[C@H]1CC[C@H]2[C@@H]3[C@@H](O)C[C@@H]4C[C@H](OS(=O)(=O)O)CC[C@]4(C)[C@H]3CC[C@]12C | inactive | inactive |  |
| C[C@H](CCCCCOS(=O)(=O)O)[C@H]1CC[C@H]2[C@@H]3[C@@H](OS(=O)(=O)O)C[C@@H]4C[C@H](OS(=O)(=O)O)CC[C@]4(C)[C@H]3CC[C@]12C | inactive | inactive |  |
| C=C[C@@]1(C)CC(=O)[C@]2(O)[C@@]3(C)[C@@H](O)CCC(C)(C)[C@@H]3[C@H](O)[C@H](OC(C)=O)[C@@]2(C)O1 | Active |  |  |
| C[C@H](CCCOS(=O)(=O)O)[C@H]1CC[C@H]2[C@@H]3[C@@H](O)C[C@@H]4C[C@H](OS(=O)(=O)O)CC[C@]4(C)[C@H]3CC[C@]12C | inactive | inactive |  |
| C[C@H](CCCOS(=O)(=O)O)[C@H]1CC[C@H]2[C@@H]3[C@H](O)C[C@@H]4C[C@H](O)CC[C@]4(C)[C@H]3CC[C@]12C | inactive | inactive |  |
| C[C@H](CCCOS(=O)(=O)O)[C@H]1CC[C@H]2[C@@H]3[C@@H](OS(=O)(=O)O)C[C@@H]4C[C@H](OS(=O)(=O)O)CC[C@]4(C)[C@H]3CC[C@]12C | inactive | inactive |  |
| C[C@H](CCCCCOS(=O)(=O)O)[C@H]1CC[C@H]2[C@@H]3[C@H](OS(=O)(=O)O)C[C@@H]4C[C@H](OS(=O)(=O)O)CC[C@]4(C)[C@H]3CC[C@]12C | inactive | inactive |  |
| CC[C@H]1[C@@H](O)[C@@H]2[C@H](CC[C@]3(C)[C@@H]([C@H](C)CCC(=O)O)CC[C@@H]23)[C@@]2(C)CC[C@@H](O)C[C@@H]12 | inactive |  | Activity [6]: Active; Activity [9]: Active; Activity [3]: Active; Activity [10]: Active; Activity (Hepatocyte): inactive |
